Values after ≈ are worked out from the molar mass of the structure shown.
Columns and labels:
Type in all cases: functional
Candida albicans = assay: Antifungal activity against Candida albicans after 24 hrs by serial dilution method
In short: (§1)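 NCCLS broth microdilution in 96-well plates, with ATCC or clinical isolate strains. Medium was RPMI 1640 buffered with 0.165 M MOPS, and compounds were dissolved in DMSO and serially diluted in medium. Yeasts were incubated at 35 °C and growth was read at 24 h. MIC80 was taken as the lowest concentration giving ≥80% growth inhibition versus the drug-free control.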

Candida tropicalis = assay: Antifungal activity against Candida tropicalis after 24 hrs by serial dilution method; in short: as §1
Candida parapsilosis = assay: Antifungal activity against Candida parapsilosis after 24 hrs by serial dilution method; conditions: Lodderomyces parapsilosis; in short: as §1
Cryptococcus neoformans = assay: Antifungal activity against Cryptococcus neoformans after 72 hrs by serial dilution method
In short: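 Cryptococcus yeast, ATCC or clinical isolate, tested by NCCLS serial dilution in 96-well plates with RPMI 1640 plus 0.165 M MOPS. Compounds were dissolved in DMSO and serially diluted in medium. Incubation was at 35 °C with MIC80 read at 72 h, defined as the lowest concentration giving ≥80% growth inhibition relative to control.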

Pichia kudriavzevii = assay: Antifungal activity against Candida krusei after 24 hrs by serial dilution method; in short: as §1
Trichophyton rubrum = assay: Antifungal activity against Trichophyton rubrum by serial dilution method
In short: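 Dermatophyte, ATCC or clinical isolate, tested by NCCLS serial-dilution microtest in RPMI 1640 buffered with 0.165 M MOPS. Compounds were dissolved in DMSO and diluted serially in medium, and incubation was at 28 °C. The endpoint was MIC80, the lowest concentration reducing turbidity to ≥80% inhibition of control growth.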

SMILES	MIC80 (Candida albicans)	MIC80 (Candida tropicalis)	MIC80 (Candida parapsilosis)	MIC80 (Cryptococcus neoformans)	MIC80 (Pichia kudriavzevii)	MIC80 (Trichophyton rubrum)
CC(C)(C)OC(=O)CN(CCCOc1ccc(Br)cc1)CC(O)(Cn1cncn1)c1ccc(F)cc1F (racemic)	4 µg/mL (≈ 6.88 µM)	16 µg/mL (≈ 27.5 µM)	64 µg/mL (≈ 110 µM)	64 µg/mL (≈ 110 µM)	4 µg/mL (≈ 6.88 µM)	64 µg/mL (≈ 110 µM)
CCOC(=O)CN(CCCOc1ccc(Br)cc1)CC(O)(Cn1cncn1)c1ccc(F)cc1F (racemic)	4 µg/mL (≈ 7.23 µM)	16 µg/mL (≈ 28.9 µM)	16 µg/mL (≈ 28.9 µM)	32 µg/mL (≈ 57.8 µM)	32 µg/mL (≈ 57.8 µM)	16 µg/mL (≈ 28.9 µM)
COC(=O)CN(CCCOc1ccc(Br)cc1)CC(O)(Cn1cncn1)c1ccc(F)cc1F (racemic)	2 µg/mL (≈ 3.71 µM)	4 µg/mL (≈ 7.42 µM)	64 µg/mL (≈ 119 µM)	8 µg/mL (≈ 14.8 µM)	4 µg/mL (≈ 7.42 µM)	8 µg/mL (≈ 14.8 µM)
OC(CN(CCCOc1ccc(Br)cc1)Cc1ccc(F)cc1)(Cn1cncn1)c1ccc(F)cc1F (racemic)	4 µg/mL (≈ 6.95 µM)	8 µg/mL (≈ 13.9 µM)	2 µg/mL (≈ 3.48 µM)	32 µg/mL (≈ 55.6 µM)	8 µg/mL (≈ 13.9 µM)	16 µg/mL (≈ 27.8 µM)
Cc1ccc(CN(CCCOc2ccc(Br)cc2)CC(O)(Cn2cncn2)c2ccc(F)cc2F)cc1 (racemic)	4 µg/mL (≈ 7 µM)	8 µg/mL (≈ 14 µM)	0.5 µg/mL (≈ 0.875 µM)	64 µg/mL (≈ 112 µM)	8 µg/mL (≈ 14 µM)	64 µg/mL (≈ 112 µM)
OC(CN(CCCOc1ccc(Br)cc1)Cc1ccccc1)(Cn1cncn1)c1ccc(F)cc1F (racemic)	2 µg/mL (≈ 3.59 µM)	8 µg/mL (≈ 14.4 µM)	32 µg/mL (≈ 57.4 µM)	16 µg/mL (≈ 28.7 µM)	4 µg/mL (≈ 7.18 µM)	4 µg/mL (≈ 7.18 µM)
CCCCN(CCCOc1ccc(Br)cc1)CC(O)(Cn1cncn1)c1ccc(F)cc1F (racemic)	2 µg/mL (≈ 3.82 µM)	4 µg/mL (≈ 7.64 µM)	4 µg/mL (≈ 7.64 µM)	4 µg/mL (≈ 7.64 µM)	4 µg/mL (≈ 7.64 µM)	16 µg/mL (≈ 30.6 µM)
CCCN(CCCOc1ccc(Br)cc1)CC(O)(Cn1cncn1)c1ccc(F)cc1F (racemic)	2 µg/mL (≈ 3.93 µM)	2 µg/mL (≈ 3.93 µM)	> 64 µg/mL	4 µg/mL (≈ 7.85 µM)	4 µg/mL (≈ 7.85 µM)	8 µg/mL (≈ 15.7 µM)
CCN(CCCOc1ccc(Br)cc1)CC(O)(Cn1cncn1)c1ccc(F)cc1F (racemic)	0.5 µg/mL (≈ 1.01 µM)	1 µg/mL (≈ 2.02 µM)	2 µg/mL (≈ 4.04 µM)	1 µg/mL (≈ 2.02 µM)	4 µg/mL (≈ 8.07 µM)	2 µg/mL (≈ 4.04 µM)
OC(CNCCCOc1ccc(Br)cc1)(Cn1cncn1)c1ccc(F)cc1F (racemic)	0.0313 µg/mL (≈ 0.067 µM)	< 0.125 µg/mL	0.5 µg/mL (≈ 1.07 µM)	1 µg/mL (≈ 2.14 µM)	< 0.125 µg/mL	0.5 µg/mL (≈ 1.07 µM)
CC(C)(C)OC(=O)CN(CCCOc1ccccc1)CC(O)(Cn1cncn1)c1ccc(F)cc1F (racemic)	4 µg/mL (≈ 7.96 µM)	8 µg/mL (≈ 15.9 µM)	> 64 µg/mL	> 64 µg/mL	8 µg/mL (≈ 15.9 µM)	64 µg/mL (≈ 127 µM)
C=CCN(CCCOc1ccccc1)CC(O)(Cn1cncn1)c1ccc(F)cc1F (racemic)	0.25 µg/mL (≈ 0.583 µM)	1 µg/mL (≈ 2.33 µM)	64 µg/mL (≈ 149 µM)	2 µg/mL (≈ 4.67 µM)	1 µg/mL (≈ 2.33 µM)	1 µg/mL (≈ 2.33 µM)
C#CCN(CCCOc1ccccc1)CC(O)(Cn1cncn1)c1ccc(F)cc1F (racemic)	0.25 µg/mL (≈ 0.586 µM)	4 µg/mL (≈ 9.38 µM)	8 µg/mL (≈ 18.8 µM)	4 µg/mL (≈ 9.38 µM)	1 µg/mL (≈ 2.34 µM)	4 µg/mL (≈ 9.38 µM)
OC(Cn1cncn1)(Cn1cncn1)c1ccc(F)cc1F [FLUCONAZOLE]	0.5 µg/mL (≈ 1.63 µM)	1 µg/mL (≈ 3.27 µM)	1 µg/mL (≈ 3.27 µM)	2 µg/mL (≈ 6.53 µM)	4 µg/mL (≈ 13.1 µM)	1 µg/mL (≈ 3.27 µM)
CCC(C)n1ncn(-c2ccc(N3CCN(c4ccc(OCC5COC(Cn6cncn6)(c6ccc(Cl)cc6Cl)O5)cc4)CC3)cc2)c1=O (stereo not given) [ITRACONAZOLE]	0.125 µg/mL (≈ 0.177 µM)	< 0.125 µg/mL	4 µg/mL (≈ 5.67 µM)	0.5 µg/mL (≈ 0.709 µM)	1 µg/mL (≈ 1.42 µM)	0.125 µg/mL (≈ 0.177 µM)

From ChEMBL document CHEMBL2034974, “Design, synthesis and structure-activity relationships of new triazole derivatives containing N-substituted phenoxypropylamino side chains” (2012)
